In ChEMBL document CHEMBL1122501, “Potential antiatherosclerotic agents. 2. (Aralkylamino)- and (alkylamino) benzoic acid analogues of cetaben” (1983):
One block for each compound: values may come before it.

What was measured:
[1] = molecular target: T1, Sterol O-acyltransferase 1 (Rattus norvegicus) (UniProt O70536); assay: In vitro inhibitory activity against acyl coenzyme A:cholesterol acyltransferase (ACAT); design: concentration or dose not given beside the values; settings: concentration not given here
T1 sequence (whole entry): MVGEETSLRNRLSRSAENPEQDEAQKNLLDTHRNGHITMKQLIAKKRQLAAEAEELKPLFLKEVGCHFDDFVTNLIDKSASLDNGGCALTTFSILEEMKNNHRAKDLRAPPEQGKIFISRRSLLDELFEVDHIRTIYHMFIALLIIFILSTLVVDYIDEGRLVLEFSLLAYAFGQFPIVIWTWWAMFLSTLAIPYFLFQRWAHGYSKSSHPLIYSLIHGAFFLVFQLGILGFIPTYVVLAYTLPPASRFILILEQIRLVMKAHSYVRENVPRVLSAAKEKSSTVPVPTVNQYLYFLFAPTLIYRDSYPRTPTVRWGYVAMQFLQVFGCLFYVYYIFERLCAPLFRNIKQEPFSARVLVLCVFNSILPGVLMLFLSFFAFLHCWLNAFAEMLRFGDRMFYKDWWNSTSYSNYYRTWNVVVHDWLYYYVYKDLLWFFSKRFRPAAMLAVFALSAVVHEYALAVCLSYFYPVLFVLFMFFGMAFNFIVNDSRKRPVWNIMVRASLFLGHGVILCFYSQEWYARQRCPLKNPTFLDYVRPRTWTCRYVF
In short: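 ACAT enzyme from rat adrenal homogenate in 0.2 M KH2PO4 buffer pH 7.4, 1000g 15 min 5 °C supernatant (microsomal fraction). Supernatant + BSA (50 mg/mL) + compound at final 5.2 μg/mL + buffer preincubated 10 min 37 °C; [14C]oleoyl-CoA (0.4 μCi) added, 30 min 37 °C. Lipids extracted, TLC; cholesteryl ester zone counted. Mean % inhibition vs no-compound control; Student's t test.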

[2] = test system: Rattus norvegicus; assay: In vivo triglyceride lowering activity, dosed at 0.03 % of the diet; format: functional
In short: (§1)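 Male CFE or CD-1 Sprague-Dawley rats, 140-150 g; 8 per control group, 4 per test group. Compound mixed into ground chow (w/w) via MeOH-CHCl3 (1:3) solution, solvent evaporated; controls got solvent-treated chow. Fed ad libitum 5 days, food intake monitored, killed fed and bled. Serum sterols and triglycerides by adapted autoanalyzer methods; mean percent of control, Student's t test.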

[3] = test system: Rattus norvegicus; assay: In vivo Sterol lowering activity at dose as 0.10 % of the diet.; format: functional; in short: as §1
[4] = test system: Rattus norvegicus; assay: In vivo triglyceride lowering activity, dosed at 0.01 % of the diet.; format: functional; in short: as §1
[5] = test system: Rattus norvegicus; assay: In vivo triglyceride lowering activity dosed at 0.10 % of the diet; format: functional; in short: as §1
[6] = test system: Rattus norvegicus; assay: In vivo Sterol lowering activity at dose as 0.01 % of the diet; format: functional; in short: as §1
[7] = test system: Rattus norvegicus; assay: In vivo Sterol lowering activity at dose as 0.03 % of the diet; format: functional; in short: as §1
[8] = test system: Rattus norvegicus; assay: In vivo sterol lowering activity dosed at 0.10 % of the diet; format: functional; in short: as §1
[9] = test system: Rattus norvegicus; assay: In vivo Triglyceride lowering activity at dose as 0.01 % of the diet; format: functional; in short: as §1
[10] = test system: Rattus norvegicus; assay: In vivo Triglyceride lowering activity at dose as 0.03 % of the diet.; format: functional; in short: as §1
[11] = test system: Rattus norvegicus; assay: In vivo triglyceride lowering activity, dosed at 0.10 % of the diet.; format: functional; in short: as §1
[12] = test system: Rattus norvegicus; assay: In vivo Triglyceride lowering activity at dose as 0.025 % of the diet; format: functional; in short: as §1
[13] = test system: Rattus norvegicus; assay: In vivo Sterol lowering activity at dose as 0.025 % of the diet.; format: functional; in short: as §1
[14] = test system: Rattus norvegicus; assay: In vivo Sterol lowering activity at dose as 0.05 % of the diet.; format: functional; in short: as §1
[15] = test system: Rattus norvegicus; assay: In vivo triglyceride lowering activity dosed at 0.05 % of the diet; format: functional; in short: as §1
[16] = test system: Rattus norvegicus; assay: In vivo Sterol lowering activity at dose as 0.05 % of the diet; format: functional; in short: as §1

inhibition [1]: 0%
Structure (SMILES): O=C(O)c1ccc(NC/C=C/c2ccccc2)cc1
serum triglycerides, percent of control [2]: 43%
serum sterol, percent of control [3]: 96%
Diet [4]: 85%
serum triglycerides, percent of control [5]: 44%
Diet [6]: 86%
Diet [7]: 70%

inhibition [1]: < 27%
Structure (SMILES): CCCCCCCCc1ccc(CCCNc2ccc(C(=O)O)cc2)s1
serum triglycerides, percent of control [2]: 72%
serum sterol, percent of control [8]: <78%
Diet [9]: 76%
serum triglycerides, percent of control [5]: <57%
Diet [6]: 88%
Diet [7]: <92%

inhibition [1]: 49%
Structure (SMILES): CCOC(=O)c1ccc(NCc2ccc(OC)cc2)cc1
Diet [12]: 73%
Diet [13]: 95%
Diet [14]: 92%
serum sterol, percent of control [3]: 94%
Diet [15]: 62%
serum triglycerides, percent of control [5]: 48%

inhibition [1]: < 35%
Structure (SMILES): O=C(O)c1ccc(NCCCCCCCCc2ccccc2)cc1
serum triglycerides, percent of control [2]: 56%
serum sterol, percent of control [8]: 84%
Diet [9]: <54%
serum triglycerides, percent of control [5]: 74%
Diet [6]: 90%
Diet [7]: <78%

inhibition [1]: 7%
Structure (SMILES): O=C(O)c1ccc(NCc2ccc(-c3ccccc3)cc2)cc1
Diet [12]: 61%
Diet [13]: 98%
Diet [14]: 98%
serum sterol, percent of control [3]: 90%
Diet [15]: 70%
serum triglycerides, percent of control [5]: 42%

inhibition [1]: < 72%
Structure (SMILES): CCOC(=O)c1ccc(NCCCCCCCCCCCn2ccnc2)cc1
serum triglycerides, percent of control [2]: 92%
serum sterol, percent of control [8]: 89%
Diet [9]: 78%
serum triglycerides, percent of control [5]: <57%
Diet [6]: 89%
Diet [7]: 100%

inhibition [1]: < 71%
Structure (SMILES): C=C(CCCCCCCCCC)CCCCCNc1ccc(C(=O)O)cc1
serum triglycerides, percent of control [2]: <64%
serum sterol, percent of control [8]: <53%
Diet [9]: <65%
serum triglycerides, percent of control [5]: <30%
Diet [6]: <81%
Diet [7]: <85%

inhibition [1]: 2%
Structure (SMILES): O=C(O)c1ccc(NCCCc2ccc(OCc3ccccc3)cc2)cc1
Diet [12]: 67%
Diet [13]: 90%
Diet [14]: 96%
serum sterol, percent of control [3]: 93%
Diet [15]: 69%
serum triglycerides, percent of control [5]: 60%

inhibition [1]: 15%
Structure (SMILES): CCCCCCCCc1ccc(CNc2ccc(C(=O)O)cc2)s1
serum triglycerides, percent of control [2]: 70%
serum sterol, percent of control [8]: <72%
Diet [9]: 82%
serum triglycerides, percent of control [5]: 70%
Diet [6]: 85%
Diet [7]: <76%

inhibition [1]: 22%
Structure (SMILES): O=C(O)c1ccc(NCCCCCCc2ccc(Cl)cc2)cc1
serum triglycerides, percent of control [2]: 65%
serum sterol, percent of control [3]: 82%
Diet [4]: 61%
serum triglycerides, percent of control [5]: 43%
Diet [6]: 81%
Diet [7]: 78%

inhibition [1]: 22%
Structure (SMILES): Cl.O=C(O)c1ccc(NCCCCCCCCCCCn2ccnc2)cc1
serum triglycerides, percent of control [2]: <48%
serum sterol, percent of control [8]: 113%
Diet [9]: 74%
serum triglycerides, percent of control [5]: <47%
Diet [6]: 95%
Diet [7]: 99%

inhibition [1]: 61%
Structure (SMILES): CCOC(=O)c1ccc(NCCCc2ccccc2)cc1
Diet [12]: 77%
Diet [13]: 94%
Diet [16]: 77%
serum sterol, percent of control [8]: 79%
Diet [15]: 56%
serum triglycerides, percent of control [5]: 57%

Continued, compound first:

Structure (SMILES): CCCCCCCCCCCCCCCCNc1ccc(C(=O)[O-])cc1.[Na+] [CETABEN SODIUM]
serum triglycerides, percent of control [2]: <60%
serum sterol, percent of control [8]: <60%
Diet [9]: <75%
serum triglycerides, percent of control [5]: <41%
Diet [6]: 90%
Diet [7]: <76%

Structure (SMILES): CCCCCCCCCCCCCCCCCCNc1ccc(C(=O)[O-])cc1.[Na+]
serum triglycerides, percent of control [2]: <76%
serum sterol, percent of control [8]: 79%
Diet [9]: 90%
serum triglycerides, percent of control [5]: <52%
Diet [6]: <84%
Diet [7]: 86%

Structure (SMILES): CCCCCCCCCCCCNc1ccc(C(=O)[O-])cc1.[Na+]
serum triglycerides, percent of control [2]: <56%
serum sterol, percent of control [8]: 88%
Diet [9]: <72%
serum triglycerides, percent of control [5]: <34%
Diet [6]: 89%
Diet [7]: 92%

Structure (SMILES): CCOC(=O)c1ccc(NCCCc2ccc(F)cc2)cc1
inhibition [1]: 25%
Diet [10]: 71%
serum sterol, percent of control [8]: 81%
Diet [4]: 90%
Diet [11]: 68%
Diet [6]: 83%
Diet [7]: 78%

Structure (SMILES): O=C(O)c1ccc(NCCc2ccc(F)cc2)cc1
inhibition [1]: 0%
Diet [12]: 72%
Diet [13]: 104%
Diet [14]: 86%
serum sterol, percent of control [3]: 91%
Diet [15]: 50%
serum triglycerides, percent of control [5]: 54%

Structure (SMILES): CCCCCCCCCCCCCCCCNc1ccc(C(=O)O)cc1 [CETABEN]
serum triglycerides, percent of control [2]: <45%
serum sterol, percent of control [8]: <54%
Diet [9]: <71%
serum triglycerides, percent of control [5]: <31%
Diet [6]: <72%
Diet [7]: <71%

Structure (SMILES): CCCCCCCCCCCCCNc1ccc(C(=O)[O-])cc1.[Na+]
serum triglycerides, percent of control [2]: 70%
serum sterol, percent of control [8]: <76%
Diet [9]: <60%
serum triglycerides, percent of control [5]: <62%
Diet [6]: 110%
Diet [7]: 90%

Structure (SMILES): CCOC(=O)c1ccc(NC/C=C/c2ccccc2)cc1
Diet [12]: 73%
Diet [13]: 92%
Diet [14]: 86%
serum sterol, percent of control [8]: 84%
Diet [15]: 58%
serum triglycerides, percent of control [5]: 60%

Structure (SMILES): C=CCCCCCCCC/C=C/CCCNc1ccc(C(=O)[O-])cc1.[Na+]
Diet [12]: 106%
serum sterol, percent of control [8]: 86%
Diet [15]: 90%
serum triglycerides, percent of control [5]: 87%
Diet [6]: 88%
Diet [7]: 92%

Structure (SMILES): CCCCCCCCCCCCCCCCCCCNc1ccc(C(=O)[O-])cc1.[Na+]
serum triglycerides, percent of control [2]: 99%
serum sterol, percent of control [8]: 98%
Diet [9]: 102%
serum triglycerides, percent of control [5]: <70%
Diet [6]: 93%
Diet [7]: 98%

Structure (SMILES): CCCCCCCCCC/C=C/CCCNc1ccc(C(=O)[O-])cc1.[Na+]
serum triglycerides, percent of control [2]: 117%
serum sterol, percent of control [8]: <82%
Diet [9]: 112%
serum triglycerides, percent of control [5]: <63%
Diet [6]: 86%
Diet [7]: 93%

Structure (SMILES): CCOC(=O)c1ccc(NCCCc2ccc(OCc3ccccc3)cc2)cc1
inhibition [1]: 50%
Diet [12]: 56%
Diet [13]: 86%
Diet [14]: 86%
Diet [3]: 96%
Diet [15]: 46%
serum triglycerides, percent of control [5]: 56%

Structure (SMILES): O=C(O)c1ccc(NCCCCCCCCCCCCc2cccs2)cc1
inhibition [1]: < 57%
serum triglycerides, percent of control [2]: <50%
serum sterol, percent of control [8]: <70%
Diet [9]: <59%
serum triglycerides, percent of control [5]: <42%
Diet [6]: 85%
Diet [7]: <81%

Structure (SMILES): CCCCCCCCc1ccc(CNc2ccc(C(=O)OCC)cc2)s1
inhibition [1]: < 32%
serum triglycerides, percent of control [2]: <59%
serum sterol, percent of control [8]: 82%
Diet [9]: 100%
serum triglycerides, percent of control [5]: <61%
Diet [6]: 97%
Diet [7]: 90%

Structure (SMILES): CCOC(=O)c1ccc(NCCCCCCCCCCc2ccccc2)cc1
inhibition [1]: < 63%
serum triglycerides, percent of control [2]: <58%
serum sterol, percent of control [8]: <89%
Diet [9]: 77%
serum triglycerides, percent of control [5]: <77%
Diet [6]: 100%
Diet [7]: <84%

Structure (SMILES): O=C(O)c1ccc(NCCCCCCCCCC/C=C/c2cccs2)cc1
inhibition [1]: < 53%
serum triglycerides, percent of control [2]: <59%
serum sterol, percent of control [8]: <73%
Diet [9]: 69%
serum triglycerides, percent of control [5]: <41%
Diet [6]: <84%
Diet [7]: <83%

Structure (SMILES): CCCCCCCCCCCc1nc(CNc2ccc(C(=O)O)cc2)c[nH]1.Cl
inhibition [1]: 19%
serum triglycerides, percent of control [2]: <71%
serum sterol, percent of control [8]: 100%
Diet [9]: 79%
serum triglycerides, percent of control [5]: <70%
Diet [6]: 99%
Diet [7]: 93%
